Drawing on ChEMBL document CHEMBL1154604, “Novel hybrids from lamellarin D and combretastatin A 4 as cytotoxic agents” (Eur J Med Chem, 2010), this text covers IC50 for 24 molecules.

The structures appear in SMILES notation.

Format in all cases: functional, cell-based
One test has as its system SMMC-7721. The test is described as follows: Antiproliferative activity against human SMMC7721 cells after 48 hrs by MTT assay. The following applies: SMMC-7721, 48 h. The essentials:
(§1)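 Exponentially growing cells seeded in 96-well plates, left 24 h, then exposed to compounds at given concentrations for 48 h. MTT at 2.5 mg ml^-1 added for 4 h; formazan dissolved in 10% SDS in 0.1 N HCl, absorbance at 570 nm. Viability compared with blank; IC50 (50% inhibition of viability) calculated by Bliss method.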

In another test the test system is A549. The experiment in a line: Antiproliferative activity against human A549 cells after 48 hrs by MTT assay. Particulars: A549, 48 h. The essentials: as §1
A further test has as its system SGC-7901. The test is described as follows: Antiproliferative activity against human SGC7901 cells after 48 hrs by MTT assay. The following applies: SGC-7901, 48 h. The essentials: as §1
Another test relates to HCT-116. The experiment in a line: Antiproliferative activity against human HCT116 cells after 48 hrs by MTT assay. Particulars: HCT-116, 48 h. The essentials:
as §1

The subject of another test is K562. The test is described as follows: Antiproliferative activity against human K562 cells after 48 hrs by MTT assay. The following applies: K562, 48 h. The essentials:
as §1

With `COc1ccc(-c2c(-c3ccc(O)cc3)cn3c2-c2cc(OC)c(OC)cc2CC3)cc1`, the IC50 in the test on SMMC-7721 was over 117 µM; in the test with A549 it was over 117 µM; in the test on SGC-7901 it was over 117 µM; in the test on HCT-116, 34.5 µM; with K562, 3.1 µM.

As for `COc1ccc(-c2c(-c3cc(OC)c(OC)cc3OS(C)(=O)=O)cn3c2-c2cc(OC)c(OC)cc2CC3)cc1OC`, the IC50 with SMMC-7721, in the test on A549, in the test on SGC-7901, in the test with HCT-116 and in the test with K562 was over 83.9 µM each time.

`COc1cc(-c2c(-c3cc(F)ccc3OC)cn3c2-c2cc(OC)c(OC(C)C)cc2CC3)ccc1OC(C)C`: the concentration for half-maximal inhibition (IC50) with SMMC-7721, in the test with A549, in the test with SGC-7901, in the test on HCT-116 and in the test on K562 was over 91.6 µM each time.

For `COc1cc2c(cc1OC)-c1c(-c3cc(OC)c(OC)c(OC)c3)c(-c3ccc(Cl)cc3)cn1CC2`, the IC50 in the test with SMMC-7721, with A549, in the test with SGC-7901, with HCT-116 and in the test on K562 was over 98.8 µM in each case.

`COc1cc2c(cc1OC(C)C)CCn1cc(-c3ccc(O)cc3)c(-c3cc(OC)c(OC)c(OC)c3)c1-2`: the IC50 was 46.7 µM with SMMC-7721; over 96.8 µM in the test on A549; over 96.8 µM in the test on SGC-7901; over 96.8 µM with HCT-116; over 96.8 µM in the test with K562.

`CC(=O)O[C@H]1C(=O)[C@@]2(C)[C@H]([C@H](OC(=O)c3ccccc3)[C@]3(O)C[C@H](OC(=O)[C@H](O)[C@@H](NC(=O)c4ccccc4)c4ccccc4)C(C)=C1C3(C)C)[C@]1(OC(C)=O)CO[C@@H]1C[C@@H]2O` [PACLITAXEL]: inhibition in the test on SGC-7901 was half-maximal at 3.34 µM (IC50).

Turning to `COc1cc(-c2c(-c3ccc(O)c(O)c3)cn3c2-c2cc(OC)c(OC(C)C)cc2CC3)ccc1OC(C)C`, the IC50 with SMMC-7721 was 10.9 µM; in the test with A549, 6.7 µM; in the test on SGC-7901, 11.4 µM; in the test on HCT-116 it was 0.7 µM; in the test with K562, 2.7 µM.

In the case of `COc1cc2c(cc1OC)-c1c(-c3cc(OC)c(OC)c(OC)c3)c(-c3cc(F)ccc3OC)cn1CC2`, the concentration for half-maximal inhibition (IC50) was over 96.2 µM in the test on SMMC-7721; over 96.2 µM with A549; over 96.2 µM in the test with SGC-7901; over 96.2 µM in the test with HCT-116; 37.1 µM with K562.

Take `COc1ccc(-c2c(-c3ccc(OC)c(O)c3)cn3c2-c2cc(OC)c(OC)cc2CC3)cc1`: the IC50 with SMMC-7721, with A549, with SGC-7901, with HCT-116 and in the test with K562 was over 109 µM throughout.

`COc1cc2c(cc1OC)-c1c(-c3cc(OC)c(OC)c(OC)c3)c(-c3ccc(O)c(O)c3)cn1CC2`: the IC50 with SMMC-7721 was 43.9 µM; with A549, 99.4 µM; in the test with SGC-7901 it was over 99.4 µM; with HCT-116 it was 5.8 µM; in the test on K562 it was 14.1 µM.

Regarding `COc1ccc(-c2c(-c3cc(F)ccc3OC(C)C)cn3c2-c2cc(OC)c(OC)cc2CC3)cc1`, the IC50 in the test on SMMC-7721, with A549, in the test on SGC-7901, in the test on HCT-116 and with K562 was over 103 µM throughout.

Consider `COc1ccc(-c2cn3c(c2-c2cc(OC)c(OC)c(OC)c2)-c2cc(OC)c(OC(C)C)cc2CC3)cc1O`, for which the 50% inhibitory concentration (IC50) is over 91.5 µM with SMMC-7721; over 91.5 µM in the test on A549; over 91.5 µM with SGC-7901; over 91.5 µM in the test on HCT-116; 19.6 µM in the test with K562.

As for `COc1ccc(-c2cn3c(c2-c2cc(OC)c(OC)c(OC)c2)-c2cc(OC)c(OC(C)C)cc2CC3)cc1OC(C)C`, the IC50 in the test with SMMC-7721 is over 85.1 µM; in the test with A549 it was over 85.1 µM; with SGC-7901, over 85.1 µM; in the test with HCT-116, over 85.1 µM; with K562, 83.3 µM.

For the molecule `COc1ccc(-c2cn3c(c2-c2cc(OC)c(OC)c(OC)c2)-c2cc(OC)c(OC)cc2CC3)cc1O`, the IC50 was over 96.4 µM with SMMC-7721; over 96.4 µM in the test with A549; over 96.4 µM in the test on SGC-7901; 3.2 µM with HCT-116; 22 µM with K562.

In the case of `COc1cc2c(cc1OC(C)C)CCn1cc(-c3ccc(Br)cc3)c(-c3cc(OC)c(OC)c(OC)c3)c1-2`, the IC50 is over 86.4 µM in the test on SMMC-7721; over 86.4 µM in the test on A549; 15.4 µM in the test with SGC-7901; over 86.4 µM in the test on HCT-116; over 86.4 µM in the test with K562.

As to `COc1ccc(-c2c(-c3cc(F)ccc3OC)cn3c2-c2cc(OC)c(OC)cc2CC3)cc1`, the IC50 in the test on SMMC-7721, in the test on A549, in the test on SGC-7901, in the test on HCT-116 and in the test with K562 was over 109 µM in each case.

As to `COc1cc(OS(C)(=O)=O)c(-c2cn3c(c2-c2ccc(OC(C)C)c(OC)c2)-c2cc(OC)c(OC(C)C)cc2CC3)cc1OC`, the IC50 with SMMC-7721, in the test on A549, in the test on SGC-7901, with HCT-116 and in the test on K562 was over 76.7 µM in each case.

Turning to `COc1cc(-c2c(-c3cc(OC)c(OC(C)C)cc3OS(C)(=O)=O)cn3c2-c2cc(OC)c(OC(C)C)cc2CC3)ccc1OC(C)C`, the IC50 was over 73.5 µM in the test with SMMC-7721; over 73.5 µM with A549; over 73.5 µM in the test on SGC-7901; 21 µM in the test on HCT-116; 59.8 µM with K562.

Turning to `COc1cc2c(cc1OC(C)C)CCn1cc(-c3ccc(O)c(O)c3)c(-c3cc(OC)c(OC)c(OC)c3)c1-2`, the IC50 in the test with SMMC-7721 was over 94.1 µM; in the test with A549, over 94.1 µM; in the test on SGC-7901 it was over 94.1 µM; with HCT-116 it was 1.4 µM; with K562, 4 µM.

Regarding `COc1ccc(-c2c(-c3ccc(O)c(O)c3)cn3c2-c2cc(OC)c(OC)cc2CC3)cc1OC`, the IC50 in the test on SMMC-7721, in the test on A549, with SGC-7901, in the test with HCT-116 and with K562 was over 106 µM each time.

As for `COc1cc2c(cc1OC)-c1c(-c3cc(OC)c(OC)c(OC)c3)c(-c3ccc(O)cc3)cn1CC2`, the IC50 with SMMC-7721 was 15 µM; in the test with A549, 23.3 µM; in the test with SGC-7901, 22.7 µM; in the test with HCT-116 it was 13.8 µM; with K562, 5.3 µM.

For `COc1cc2c(cc1OC)-c1c(-c3cc(OC)c(OC)c(OC)c3)c(-c3ccc(Br)cc3)cn1CC2`, the IC50 is 17.5 µM in the test on SMMC-7721; over 90.8 µM with A549; 1.2 µM with SGC-7901; over 90.8 µM in the test on HCT-116; 8.8 µM with K562.

For the molecule `COc1cc2c(cc1OC)-c1c(-c3cc(OC)c(OC)c(OC)c3)c(-c3ccc(OC)c(OC(C)C)c3)cn1CC2`, the IC50 in the test with SMMC-7721, in the test on A549, in the test with SGC-7901, in the test on HCT-116 and in the test with K562 was over 89.3 µM throughout.

For `COc1cc2c(cc1OC(C)C)CCn1cc(-c3ccc(Cl)cc3)c(-c3cc(OC)c(OC)c(OC)c3)c1-2`, the IC50 in the test with SMMC-7721, with A549, in the test on SGC-7901, in the test with HCT-116 and in the test with K562 was over 93.6 µM each time.
